NPY Y2 blocker: NPY-Y2 (human) receptor antagonism. P49146. NPY-Y2 expressing cells, antagonist mode. hit rate 0.99% among 140,000. inhibition, % at 2.7 µM; in the data active means inhibition above about 17%;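 further: 0% = vehicle with agonist challenge and 100% = reference antagonist with challenge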
NPY2 pot ag: potentiators or agonists of human neuropeptide Y receptor Y2; P49146; activation, % at 3.6 µM; AID 1359; cells expressing NPY-Y2, potentiator/agonist read-out; hit rate 0.45% among 220,000; in the data active means activation above about 27%;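 further: cells stimulated with NPY near EC25 plus isoproterenol at EC100; 0% = vehicle plus submaximal agonist and 100% = vehicle plus saturating agonist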
NPY1 pot ag: potentiators or agonists of human neuropeptide Y receptor Y1 | P25929 | NPY-Y1 expressing cells, potentiator/agonist activation | activation, % at 3.6 µM | hit rate 0.37% among 220,000; in the data active means activation above about 33%, passing the limit was not always enough;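 further: cells stimulated with NPY at EC10 then isoproterenol at EC100; 0% = low agonist plus stimulus and 100% = saturating agonist plus stimulus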
Target sequence (P25929 whole entry, looked up): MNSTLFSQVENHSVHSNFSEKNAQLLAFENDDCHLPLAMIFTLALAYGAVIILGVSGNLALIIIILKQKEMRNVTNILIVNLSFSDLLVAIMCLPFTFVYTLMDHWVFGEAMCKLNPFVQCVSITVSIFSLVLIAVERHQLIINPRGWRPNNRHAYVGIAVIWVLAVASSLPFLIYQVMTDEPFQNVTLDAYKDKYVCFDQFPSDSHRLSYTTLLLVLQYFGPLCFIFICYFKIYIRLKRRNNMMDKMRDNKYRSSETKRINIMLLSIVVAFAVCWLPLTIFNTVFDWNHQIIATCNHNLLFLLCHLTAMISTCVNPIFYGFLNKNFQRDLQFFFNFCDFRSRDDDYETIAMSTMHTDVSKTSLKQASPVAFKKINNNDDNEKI
Cl transport mod: KCC2 (human) Cl- transport modulation. AID 1456. KCC2 cells, thallium flux FluoZin-2 fluorescence. B-score of Tl+ flux slope (higher = more flux/activation; lower = inhibition) at 10 µM. Q9H2X9. hit rate 2.2% among 190,000;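 active means thallium flux slope and its plate-corrected score both differing from the plate sample mean at a set confidence after two filtering rounds, in either direction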;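 further: slope of fluorescence scaled to starting intensity during 10 to 20 s after thallium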
Furin inh: human furin inhibition; P09958; purified furin, fluorogenic substrate cleavage; inhibition, % at 20 µM or 30 µM; hit rate 0.061% among 220,000; AID 463115; in the data active means inhibition above about 25%
NPY Y1 blocker: NPY-Y1 (human) receptor antagonism. HEK293-CNG Y1 cells, membrane potential fluorescence; NPY at EC95, then isoproterenol. hit rate 1% among 200,000. AID 1040. P25929. inhibition, % at 3.6 µM;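 active means inhibition above the campaign mean inhibition of all tested compounds plus 3 SD, cut at about 20% in these data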;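 further: 0% = DMSO wells given NPY plus isoproterenol and 100% = isoproterenol alone without NPY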
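Material: HEK293 cells with Y1 receptor plus CNG channel; times: compound incubation 1 h at room temperature, readout 45 min post-stimulation; signal: fluorescence, membrane potential probe; read-out basis: fluorescence ratio normalized to % inhibition between controls; benchmarks: full-block control isoproterenol-only wells, zero-block control NPY plus isoproterenol wells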
KCC2 secondary: confirmation of human KCC2 transport modulators. shares compounds with Cl transport mod. HEK293-KCC2, thallium flux, FluoZin2 fluorescence; active compounds read high. normalised thallium flux (F/F0 slope) at 10 µM. hit rate 15% among 3,700;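 active means thallium flux slope above the same plate's solvent-only control mean plus 3 SD; inconclusive means the two replicate wells disagree; inactive means no significant difference from solvent-only control wells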
KCC2 bumet counter: thallium flux persisting under bumetanide in KCC2 cells, counter-screen secondary assay; shares compounds with Cl transport mod; HEK293-KCC2 + bumetanide/ouabain, thallium flux FluoZin2; active compounds read high; normalized thallium flux at 10 µM; hit rate 49% among 3,700;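 active means thallium entry rate above the same plate's blocked-transporter control wells by more than 3 SD; inconclusive means the two repeat wells disagree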;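 further: raw slope of fluorescence over initial fluorescence between 10 and 20 s after thallium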
KCC2 sec2: KCC2 (human) modulation, second secondary assay; shares compounds with Cl transport mod; HEK293-KCC2, thallium flux FluoZin2 fluorescence; actives lie on both sides; F/F0 rise rate, 10–20 s post-thallium; normalized thallium flux at 10 µM; hit rate 23% among 3,700; AID 1715;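 active means thallium flux slope more than 3 SD above or below the plate's solvent-only control mean, mostly below; inconclusive means the two repeat wells disagreed; inactive means no significant shift from solvent-only controls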;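 further: raw slope with 0.1% DMSO as baseline and bumetanide as block control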
HEK counter1: parental HEK flux effect, counter-screen; hit rate 46% among 3,700; HEK293 parental cells, thallium flux FluoZin2, ouabain; baseline-ratio fluorescence slope, 10–20 s after thallium; AID 1716; thallium flux rate (normalised fluorescence) at 10 µM; shares compounds with Cl transport mod;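 active means thallium flux rate significantly above the same plate's solvent-only control wells, beyond their mean plus 3 SD; inconclusive means the two replicate wells gave conflicting results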
KCC2 ouabain: modulates human KCC2 on retest with ouabain | shares compounds with Cl transport mod | HEK293-KCC2, thallium flux FluoZin2 fluorescence; bidirectional: low = inhibitor, high = activator | raw Tl+ flux slope (below DMSO = inhibition, above = activation) at 10 µM | hit rate 48% among 3,700 | AID 1717;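 active means thallium flux slope beyond 3 SD from same-plate DMSO control mean in most replicates, usually higher, sometimes lower; inconclusive means repeat tests gave conflicting results; inactive means no significant difference from controls in most replicates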;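 further: slope of initial-normalized fluorescence between seconds 10 and 20 after thallium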
HEK counter2: counter-screen for KCC2 modulators: effect in parental HEK293 cells | shares compounds with Cl transport mod | thallium flux FluoZin-2 fluorescence slope | thallium flux slope at 10 µM | AID 1718 | hit rate 33% among 3,700;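 active means thallium flux slope above the same plate's solvent-control mean plus 3 SD in both duplicate wells; inconclusive means duplicate wells that disagreed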;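 further: run without ouabain in cells lacking the KCC2 cotransporter; slope of fluorescence scaled to its starting value between 10 and 20 s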
* marks the source's active call; other numbers are inactive results; ? = inconclusive; . = no result given. In the library only some 3.7% were active in any assay of this set; here they are far more common.

SMILES	NPY Y2 blocker	NPY2 pot ag	NPY1 pot ag	Cl transport mod	Furin inh	NPY Y1 blocker	KCC2 secondary	KCC2 bumet counter	KCC2 sec2	HEK counter1	KCC2 ouabain	HEK counter2
COc1ccc(C(=O)NNC(=O)C(=O)NCc2ccccc2)cc1	.	-4	2	.	-23	0	0.016	0.019*	0.029	0.017*	0.022*	0.018*
CCc1oc2ccccc2c1C(=O)c1cc(Br)c(O)c(Br)c1	12	-5	-14	-1.6	-2	10	0.0067	0.019*	0.022*	0.011*	?	?
COc1ccc(-c2csc(NC(=O)Cc3cccc4ccccc34)c2C(=O)O)cc1	.	7	22	-4.1*	-35	1	0.0078	0.0051	0.028	0.0084	0.017	0.011
CCn1ncc(Br)c1C(=O)Nc1cc([N+](=O)[O-])ccc1C	2	5	0	-0.99	-18	7	.	.	.	.	.	.
Cc1c(CN(C)C)c2c(n1C)C(=O)c1ccc(Br)cc1-2	1	-3	13	.	4	1	.	.	.	.	.	.
CN(C(=O)c1cccc(C#N)c1)c1nnc(-c2cnccn2)s1	1	-6	6	.	-9	3	0.011	0.0064	0.031	0.0075	0.023	?
O=C(NC(=S)Nc1ccc(CN2CCCCC2)cc1)c1ccco1	.	0	8	4*	-32	1	0.0094	0.035*	0.034	0.015*	0.042*	?
O=C(O)c1cc([N+](=O)[O-])ccc1N1CCC(Cc2ccccc2)CC1	3	6	2	-4.6*	-17	1	0.0081	?	?	0.0079	0.015*	0.011
COc1ccc(CCNC(=O)c2cc(-c3ccc(Cl)c(Cl)c3)oc2C)cc1	14	-2	-7	1.4	-12	4	.	.	.	.	.	.
CCn1c2ccccc2c2nnc(NN)nc21	-1	3	-4	1.3	-6	1	.	.	.	.	.	.
N/C(Cc1cccs1)=N\OC(=O)COc1ccccc1Cl	5	-12	-21	.	-13	5	0.0082	0.0054	0.032	?	0.018	0.0093
Cc1nc(Nc2cccc(O)c2)c2c3c(sc2n1)CCC3	.	2	-2	-0.45	-21	.	.	.	.	.	.	.
Nc1c(C(=O)O)sc2nc(-c3ccccc3)cc(-c3ccccc3)c12	.	-17	-2	0.42	-16	.	.	.	.	.	.	.
O=C1CS/C(=C/C(=O)c2cccc(Cl)c2)N1	.	1	-11	6.8*	1	1	?	0.024*	0.03	0.011*	0.051*	0.011*
CCOc1ccc(OCC)c(NS(=O)(=O)c2cccc3nsnc23)c1	4	31	1	18*	-31	-4	0.013*	0.073*	0.035	0.027*	0.035*	0.013*
CCOc1ccc(NC(=S)NC(=O)c2ccco2)cc1	.	2	0	184*	-28	.	0.063*	0.18*	0.048*	0.11*	0.098*	0.041*
O=C(NNC(=O)c1ccc(Cl)cc1Cl)c1csc(-c2cccnc2)n1	.	-1	13	8.1*	-24	.	0.0059	0.018*	0.033	0.015*	?	0.018*
CC(=O)SCC(=O)N=c1sc2cc(F)ccc2n1C	-1	14	-9	.	-10	-6	0.0069	0.0059*	0.03	?	0.019	0.011
